Tested on: MS2 coat protein
Experiment: apparent Kd, MS2 coat protein; higher = weaker binding; RNA-MaP array; FMN 200 µM where present
Summary of the method: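 Stalled E. coli RNA polymerase transcribed each design on Illumina sequencing-chip clusters. The clusters were titrated with SNAP-549-labelled MS2 coat protein, starting at 0.7 or 1.5 nM and doubling up to 3 µM, first without ligand and then with constant ligand, in 100 mM Tris-HCl pH 7.5, 80 mM KCl, 4 mM MgCl2, BSA, DTT, yeast tRNA and Tween-20. Green signal was normalised to red-channel RNA signal and to the control-cluster median Fmax. The apparent Kd is the median of filtered binding-curve fits made for each cluster.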

[1] = designed as: ON switch for flavin mononucleotide, no ligand
[2] = ligand present: flavin mononucleotide, designed as: ON switch for flavin mononucleotide
[3] = designed as: OFF switch for flavin mononucleotide, no ligand
[4] = ligand present: flavin mononucleotide, designed as: OFF switch for flavin mononucleotide

Row | Sequence | apparent Kd [1] [nM] | apparent Kd [2] [nM] | apparent Kd [3] [nM] | apparent Kd [4] [nM]
1 | GGGUACAUCGGAGGAUAUCAUGUAAACACAUGAGGAUCACCCAUGUCGAUGGAGACAUCGGAGAUUGAGAAGGCCGAUGUACCG | 111 | 7.62 | – | –
2 | UUACUCAUGUAAGGAUAUGCAGUCGUUUCGGCUGCAGAAGGUACUAUAAUACAUGAGGAUCACCCAUGUCUUUUUAAUUUUUAC | 112 | 41 | – | –
3 | AGUAUGUACGCAGGAUAUACAUGAGGAUCACCCAUGUGGAACAGUGUAGUACUAGUUGAUCCUCAGUAGAAGGGCGGCCGAAUA | – | – | 49.3 | 62.6
4 | AAGUCGAGCGUGAGGAUAUCGUUCGAACGACAGAACGAGAAGGCACAUGAGGAUCACCCAUGUGAUUAAGUUCA | – | – | 15.8 | 18.6
5 | AGUGUUGGAGGAUAUACAUGAGGAUCACCCAUGUACAUCACACAGUAUAUCAAACCAUGUAGAAGGCCAAUACA | – | – | 18.2 | 36.4
6 | UAUAUUUAUGUAGGAUAUGGUAUAUAAAAUAUACCAGAAGGACAUGAGGAUCACCCAUGUAUGAAAUUCCAUAAUUGCCGUGUA | – | – | 12.7 | 14.8
7 | UUUAUUUCGGCAGGAUAUACAUGUAUAUAUAUUUCUUUAUAUCUUAUUACAUGAGGAUCACCCAUGUAGAAGGGCCUUCUUAUC | – | – | 47.7 | 46
8 | UGAUCGAGAGAUCUUAGAUUCUGGUAGGAUAUACAUUAUAGAAGAUAUACAUGAGGAUCACCCAUGUAGAAGGACUAGAGUCUA | – | – | 6.73 | 9.72
9 | GGUGGACAUGAGGAUCACCCAUGUGAGGAUAUCGGCCGGCUAGUGGCGGCUGGCUUCACGAGAAGGCGCAUAGU | – | – | 85.8 | 107
10 | GGUAUCUCCAGUGAGGAUAUGCGGCGUAGAACAUGAGGAUCACCCAUGUCCUUCGAAUGGGUUACGCAGAAGGCACUACGGUACC | 36.6 | 16.6 | – | –
11 | UGAGCAUCAGGAUAUAUGUGGCGACCGUGAGGUCGAAGGUUACAUGAGGAUCACCCAUGUAGAAGGGAUGUUCU | – | – | 62.6 | 203
12 | GCACGGUUGGUAGGAUAUCAUUGCGAUUAGCUAUGAGAAGGACCACAUGAGGAUCACCCAUGUCCUCUAAUUAGCCUGCCGUGC | – | – | 152 | 355
13 | UGUCCAUAGCAGAAGGACAUGAAUAAACAUGAAAACAUGAGGAUCACCCAUGUAGGAUAUGCUAUGGACUAAGAGCGAAAGCUC | – | – | 7.06 | 48.1
14 | GAGCCUAAUGAGAAGGUGUGUAUAAAUUAUAUACAAGGAUAUCGGUCGAGCGUGUUGACAUGAGGAUCACCCAUGUUGAGGCUU | 7.86 | 5.29 | – | –
15 | GGACGGAAAGUGAGGAUAUGCUCUACCUCGGUAGAGCAGAAGGCACAUGAGGAUCACCCAUGUGAUUACUGUUC | – | – | 25.5 | 184
16 | GGUCCAAUAUGAGGAUAUAGCAUCGUAUAGAUGCUAGAAGGCGUGUCGGUAGACAUGAGGAUCACCCAUGUAUUACAAUGGACC | 114 | 32 | – | –
17 | AGAUCAACCACAGGAUAUGGCUAGCAUAGCUAGCCAGAAGGGUGGUCGUAUCCAUGUAAAUACAUGAGGAUCACCCAUGUAUCC | 220 | 119 | – | –
18 | CCACGUCAGAUUAACAUGAGGAUCACCCAUGUCUUUUGACAUGAGGAUAUGGAUCCUAAUUGGAUCCAGAAGGCAUGGACGUGG | 963 | 96.9 | – | –
19 | AUAUAUAUUUAGAAGGACAUGAGGAUCACCCAUGUCGCUGGGCCCGGGAAACCGGGCCCGGCCAUGUAGGAUAUAGAUAUAUAU | – | – | 6.72 | 9.5
20 | AUGGCUAAUGAGAAGGUGUAUAUAAAUUAUAUACAAGGAUAUCGGUCAAGCAUGAAAACAUGAGGAUCACCCAUGUUAAGCCAU | 8.11 | 7.01 | – | –
21 | UUGAUACAUACCUCCAUAAACAUGAGGAUCACCCAUGUAAGUGAGGAUAUAGAUUGUUUAGUAUACUAGAAGGCACUUAGAUAU | – | – | 13.1 | 11.9
22 | CCCUCACCAGUCAGGAUAUCUUGUGCGAAAAUGCUAGAGAAGGGACAUGAGGAUCACCCAUGUGCCUGCAAGGA | – | – | 17.1 | 17.9
23 | GAAGACAUAGUUCAGGAUAUAGGAAUAGUCACAUGAGGAUCACCCAUGUGCAUUUAUAUGCGCACUUAGAAGGGAGGUAGUUAUC | 36.3 | 41 | – | –

Source: the EternaBench riboswitch data
